Experimental data taken from ChEMBL document CHEMBL4725498, “Synthesis and Biological Evaluations of Electrophilic Steroids Inspired by the Taccalonolides” (ACS Med Chem Lett, 2020).
Activity calls are given as the source filed them. No cut-off for these calls is given here.

How the values were obtained:
[1] = tested on: SK-OV-3; assay: Antiproliferative activity against human SKOV3 cells assessed as reduction in cell growth at 0.01 to 10 uM incubated for 48 hrs by SRB assay; assay type: functional, cell-based; conditions: dose microM 0.01-10, time 48.0 hrs
[2] = tested on: SK-OV-3; assay: Antiproliferative activity against human SKOV3-M6/6 cells assessed as reduction in cell growth at 0.01 to 10 uM incubated for 48 hrs by SRB assay; assay type: functional, cell-based; conditions: dose microM 0.01-10, time 48.0 hrs
[3] = tested on: OVCAR-5; assay: Antiproliferative activity against human OVCAR-5 cells assessed as reduction in cell growth at 0.01 to 10 uM incubated for 48 hrs by SRB assay; assay type: functional, cell-based; conditions: dose microM 0.01-10, time 48.0 hrs
[4] = tested on: ES2; assay: Antiproliferative activity against human ES-2 cells assessed as reduction in cell growth at 0.01 to 10 uM incubated for 48 hrs by SRB assay; assay type: functional, cell-based; conditions: dose microM 0.01-10, time 48.0 hrs
[5] = Selectivity ratio of antiproliferative activity against human SKOV3-M6/6 cells transfected with MDR1 to antiproliferative activity against human SKOV3 cells measured after 48 hrs by sulforhodamine B assay; assay type: functional
[6] = biological target: T1, Tubulin (Homo sapiens) (UniProt P68371+Q9H4B7+P0DPH7+P68366+Q13509+Q71U36+P04350+Q3ZCM7+P07437+P68363+Q9BQE3+Q6PEY2+Q13885+Q9BVA1+Q9BUF5); assay: Induction of microtubule stabilization in human BT-549 cells assessed as bundling of microtubule network at 1 microM incubated for 6 hrs by indirect immunofluorescence assay; assay type: cell-based
Method in brief: (§1)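 BT-549 cells were treated for 6 h with compound or DMSO vehicle. Microtubules were then visualised by immunofluorescence with a β-tubulin antibody, scoring microtubule loss or bundling.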

[7] = tested on: HeLa; assay: Cytotoxicity against human HeLa cells assessed as reduction in cell viability measured after 48 hrs by sulforhodamine B assay; assay type: functional; conditions: read-out: LC50 (the source's name)
Method in brief: (§2)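 HeLa cells exposed to compound for 48 h, then growth measured by sulforhodamine B (SRB) staining. GI50 (50% growth inhibition), TGI (total growth inhibition) and LC50 (50% cytotoxicity) were read from concentration–response data. Values are average ± SEM, n = 3–5.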

[8] = tested on: HeLa; assay: Antiproliferative activity against human HeLa cells assessed as growth inhibition measured after 48 hrs by sulforhodamine B assay; assay type: functional; method in brief: as §2
[9] = tested on: HCC1937; assay: Cytotoxicity against human HCC1937 cells assessed as reduction in cell viability measured after 48 hrs by sulforhodamine B assay; assay type: functional; conditions: read-out: LC50 (the source's name)
Method in brief: (§3)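 Breast lines were tested in a 48 h SRB assay: four molecularly diverse triple-negative lines plus nontumorigenic MCF 10A, with MCF 10A tested up to 50 μM. LC50 values came from concentration–response curves. Complete cytotoxicity was taken as the concentration giving full cell kill after 48 h incubation.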

[10] = tested on: MDA-MB-231; assay: Cytotoxicity against human MDA-MB-231 cells assessed as reduction in cell viability measured after 48 hrs by sulforhodamine B assay; assay type: functional; method in brief: as §3
[11] = tested on: BT-549; assay: Cytotoxicity against human BT-549 cells assessed as reduction in cell viability measured after 48 hrs by sulforhodamine B assay; assay type: functional; conditions: read-out: LC50 (the source's name); method in brief: as §3
[12] = organism: Sus scrofa; assay: Inhibition of porcine brain tubulin polymerization assessed as reduction in rate and extent of tubulin polymerization at 20 uM by turbidimetric assay
Method in brief: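 Purified porcine brain tubulin (20 μM) was incubated with 20 μM compound or DMSO vehicle. Polymerization was monitored turbidimetrically after shift to 37 °C.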

[13] = biological target: T1, Tubulin (Homo sapiens); assay: Induction of microtubule destabilization in human BT-549 cells assessed as loss of microtubule network at 100 nM incubated for 6 hrs by indirect immunofluorescence assay; assay type: cell-based; method in brief: as §1
[14] = organism: Sus scrofa; assay: Inhibition of porcine brain tubulin polymerization assessed as reduction in rate and extent of tubulin polymerization at 5 to 10 uM by turbidimetric assay; conditions: dose microM 5-10
Method in brief: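 Purified porcine brain tubulin (20 μM) was incubated with a range of compound concentrations. Polymerization was monitored turbidimetrically after shift to 37 °C.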

[15] = tested on: BT-549; assay: Cytotoxicity against human BT-549 cells assessed as concentration required for complete reduction in cell viability incubated for 48 hrs by sulforhodamine B assay; assay type: functional; method in brief: as §3
[16] = tested on: MDA-MB-453; assay: Cytotoxicity against human MDA-MB-453 cells assessed as reduction in cell viability measured after 48 hrs by sulforhodamine B assay; assay type: functional; method in brief: as §3
[17] = tested on: MCF-10A; assay: Cytotoxicity against human MCF10A cells assessed as reduction in cell viability measured after 48 hrs by sulforhodamine B assay; assay type: cell-based; method in brief: as §3
[18] = Selectivity index, ratio of LC50 for human HeLa cells to LC50 for human HCC1937 cells measured after 48 hrs by sulforhodamine B assay; assay type: functional
[19] = tested on: HeLa; assay: Inhibition of colony formation in human HeLa cells at 1.4 uM treated for 8 hrs followed by compound washout and measured after 11 days by crystal violet staining based assay; assay type: functional
Method in brief: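 HeLa cells were treated for 8 h with 1.4 μM compound or EtOH vehicle, then the drug was washed out. Colonies were scored 11 days after removal. Groups were compared with vehicle by 1-way ANOVA with Dunnett's post hoc test.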

[20] = tested on: HeLa; assay: Antiproliferative activity against human HeLa cells assessed as reduction in cell viability incubated for 8 hrs by sulforhodamine B assay; assay type: functional; conditions: read-out: LC50 (the source's name)
[21] = tested on: HeLa; assay: Antiproliferative activity against human HeLa cells assessed as reduction in cell growth incubated for 8 hrs by trypan blue exclusion assay; assay type: functional, cell-based
Method in brief: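 HeLa viability was followed during the first 8 h of treatment by trypan blue exclusion.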

SMILES | Activity [1] | Activity [2] | Activity [3] | Activity [4] | Ratio [5] | Activity [6] | CC50 [7] | GI50 [8] | TGI [8] | CC50 [9] | CC50 [11] | inhibition [12] | other results
CC(=O)O[C@H]1C(=O)[C@@]2(C)[C@H]([C@H](OC(=O)c3ccccc3)[C@]3(O)C[C@H](OC(=O)[C@H](O)[C@@H](NC(=O)c4ccccc4)c4ccccc4)C(C)=C1C3(C)C)[C@]1(OC(C)=O)CO[C@@H]1C[C@@H]2O [PACLITAXEL] | Active | Active | Active | Active | 25 | Active |  |  |  |  |  |  | 
C[C@]12CC=CC[C@@H]1CC[C@@H]1[C@@H]2CC[C@]2(C)C(=O)C=C[C@@H]12 |  |  |  |  |  | inactive | 1.07 µM | 0.47 µM | 0.72 µM | 1.39 µM | 0.61 µM | Active | CC50 ([10]; read-out: LC50 (the source's name)): 1.92 µM; Activity [13]: inactive; inhibition [14]: Dose-dependent effect; CC100 [15]: 1 µM
C[C@]12C[C@H]3O[C@H]3C[C@@H]1CC[C@H]1[C@@H]3[C@@H]4O[C@@H]4C(=O)[C@@]3(C)CC[C@@H]12 | Active | Active | Active | Active | 5 |  | 1.09 µM | 0.52 µM | 0.74 µM | 0.47 µM | 1.07 µM | inactive | LC50 (concentration killing 50% of cells) [10]: 2.5 µM; LC50 (concentration killing 50% of cells) [16]: 0.74 µM; LC50 [17]: > 50 µM; RatioLC50 [18]: 2; inhibition at 1.4 µM [19]: 100%; CC50 [20]: 1.4 µM; Activity [21]: inactive
